# Assay results: ChEMBL document CHEMBL2177069, “Novel peptidomimetic compounds containing redox active chalcogens and quinones as potential anticancer agents” (Eur J Med Chem, 2012)
# Calls of active or inactive are those of the source. The calls are words filed in the database; no cut-off is given here.
# Assays:
# Saccharomyces cerevisiae [1] = assay: Growth inhibition of SOD1-deficient Saccharomyces cerevisiae YJR104C mutant at 20 ug/disc after 24 to 48 hrs by agar diffusion assay; type: functional; details: read-out: DIZ
# How it was run: (§1)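 S. cerevisiae deletion mutants or wild type grown on YPD, seeded into liquid agar medium at an optical density of 0.1. 6 mm paper discs soaked with methanolic compound solution were placed on the plates and incubated at 30 °C. Growth was checked after 1 and 2 days, and the inhibition zone diameter was recorded in mm.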
# MCF7 [2] = assay: Induction of Cell cycle arrest in human MCF7 cells assessed as S phase cells at IC50 concentration after 24 hrs by PI-staining based flow cytometric analysis (reference value: 19%); type: functional
# How it was run: (§2)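 MCF-7 cells (10^6) were treated for 24 h, with methanol as the vehicle control. Cells were fixed in cold 70% methanol at 4 °C for one day, washed with PBS, and permeabilized with 0.1% saponin in PBS. They were stained with propidium iodide plus RNase for 30 min. DNA content was read by flow cytometry, giving percentages of cells per cell-cycle phase.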
# MCF7 [3] = assay: Induction of Cell cycle arrest in human MCF7 cells assessed as G2/M phase cells at IC50 concentration after 24 hrs by PI-staining based flow cytometric analysis (reference value: 13%); type: functional; how it was run: as §2
# A-431 [4] = assay: Induction of apoptosis in human A431 cells assessed as late apoptotic cells at 8 uM after 12 hrs by FITC-annexin V/PI staining-based flow cytometric analysis (reference value: 7.4%); type: functional
# Saccharomyces cerevisiae [5] = assay: Growth inhibition of RCK1-deficient Saccharomyces cerevisiae YGL158W mutant at 20 ug/disc after 24 to 48 hrs by agar diffusion assay; type: functional; details: read-out: DIZ; how it was run: as §1
# Saccharomyces cerevisiae [6] = assay: Growth inhibition of PST2-deficient Saccharomyces cerevisiae YDR032C mutant at 20 ug/disc 24 to 48 hrs by agar diffusion assay; type: functional; details: read-out: DIZ; how it was run: as §1
# Saccharomyces cerevisiae [7] = assay: Growth inhibition of UFD2-deficient Saccharomyces cerevisiae YDL190C mutant at 20 ug/disc after 24 to 48 hrs by agar diffusion assay; type: functional; details: read-out: DIZ; how it was run: as §1
# Saccharomyces cerevisiae [8] = assay: Growth inhibition of GSH2-deficient Saccharomyces cerevisiae YOL049W mutant at 20 ug/disc after 24 to 48 hrs by agar diffusion assay; type: functional; details: read-out: DIZ; how it was run: as §1
# A-431 [9] = assay: Induction of apoptosis in human A431 cells assessed as early apoptotic cells at 8 uM after 12 hrs by FITC-annexin V/PI staining-based flow cytometric analysis (reference value: 0.6%); type: functional
# [10] = Cytotoxicity against human PHF cells after 24 hrs by MTT assay; type: cell-based
# How it was run: (§3)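 MTT assay. Cells were seeded at 50,000 cells/mL in medium with 10% fetal calf serum and grown for two days at 37 °C, 10% CO2. Serial dilutions of compound were then added for 24 h. MTT was added (final 0.5 mg/mL) for 2 h, and the formazan was pelleted, washed, dissolved in isopropanol with 0.4% HCl and read at 590 nm. IC50 is the concentration giving 50% of untreated-control absorbance, taken from dose-response curves; mean of two parallel experiments.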
# A-431 [11] = assay: Induction of apoptosis in human A431 cells assessed as late apoptotic cells at 11 uM after 12 hrs by FITC-annexin V/PI staining-based flow cytometric analysis (reference value: 7.4%); type: functional
# MCF7 [12] = assay: Induction of Cell cycle arrest in human MCF7 cells assessed as G0/1 phase cells at IC50 concentration after 24 hrs by PI-staining based flow cytometric analysis (reference value: 68%); type: functional; how it was run: as §2
# MCF7 [13] = assay: Induction of oxidative stress in human MCF7 cells assessed as decrease in GSH level at 5 uM after 1 hr by DTNB assay relative to control; type: functional; set-up: scale not given: the % may be the effect or the level left
# How it was run: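 MCF-7 cells (10^6) were treated for 1 h at 37 °C, trypsinized, and washed twice with cold PBS. GSH was extracted with chilled 5% metaphosphoric acid at 4 °C for 2 h, then the lysate was centrifuged. Supernatant was mixed with 0.2 M sodium phosphate pH 8.0 and 0.04 mM DTNB for 10 min at room temperature. Absorbance was read at 412 nm against a reagent blank, and GSH was quantified from a standard curve.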
# A-431 [14] = assay: Induction of apoptosis in human A431 cells assessed as early apoptotic cells at 11 uM after 12 hrs by FITC-annexin V/PI staining-based flow cytometric analysis (reference value: 0.6%); type: functional
# Saccharomyces cerevisiae [15] = assay: Growth inhibition of POS5-deficient Saccharomyces cerevisiae YPL188W mutant at 20 ug/disc after 24 to 48 hrs by agar diffusion assay; type: functional; details: read-out: DIZ; how it was run: as §1
# A-431 [16] = assay: Induction of apoptosis in human A431 cells assessed as early apoptotic cells at 13 uM after 12 hrs by FITC-annexin V/PI staining-based flow cytometric analysis (reference value: 0.6%); type: functional
# Saccharomyces cerevisiae [17] = assay: Growth inhibition of GTT2-deficient Saccharomyces cerevisiae YLL060C mutant at 20 ug/disc after 24 to 48 hrs by agar diffusion assay; type: functional; details: read-out: DIZ; how it was run: as §1
# A-431 [18] = assay: Induction of apoptosis in human A431 cells after 12 hrs by FITC-annexin V/PI staining-based flow cytometric analysis; type: functional, cell-based
# A-431 [19] = assay: Cytotoxicity against human A431 cells after 24 hrs by MTT assay; type: functional, cell-based; details: A-431, 24 h; how it was run: as §3
# HUVEC = assay: Cytotoxicity against human HUVEC cells after 24 hrs by MTT assay; type: cell-based; how it was run: as §3
# Saccharomyces cerevisiae [20] = assay: Growth inhibition of WSC4-deficient Saccharomyces cerevisiae YHL028W mutant at 20 ug/disc 24 to 48 hrs by agar diffusion assay; type: functional; details: read-out: DIZ; how it was run: as §1
# Saccharomyces cerevisiae [21] = assay: Growth inhibition of COX17-deficient Saccharomyces cerevisiae YLL009C mutant at 20 ug/disc after 24 to 48 hrs by agar diffusion assay; type: functional; details: read-out: DIZ; how it was run: as §1
# A-431 [22] = assay: Induction of apoptosis in human A431 cells assessed as late apoptotic cells at 13 uM after 12 hrs by FITC-annexin V/PI staining-based flow cytometric analysis (reference value: 7.4%); type: functional
# Saccharomyces cerevisiae [23] = assay: Growth inhibition of wild type Saccharomyces cerevisiae BY4741 at 20 ug/disc after 24 to 48 hrs by agar diffusion assay; type: functional; details: read-out: DIZ; how it was run: as §1
# A498 = assay: Cytotoxicity against human A498 cells after 24 hrs by MTT assay; type: functional, cell-based; details: A498, 24 h; how it was run: as §3
# A-431 [24] = assay: Induction of apoptosis in human A431 cells assessed as caspase3/7 activation at 2.8 uM after 24 hrs by caspase-Glo assay; type: functional, cell-based
# How it was run: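 A-431 cells (20,000/well, 384-well) were incubated with compound for 1, 2, 4, 6, 12 and 24 h in the dark at 37 °C, 5% CO2. Caspase-Glo 3/7 reagent was added for 30 min at room temperature in the dark. Luminescence was then read on a plate luminometer.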
# MCF7 [25] = assay: Cytotoxicity against human MCF7 cells after 24 hrs by MTT assay; type: functional, cell-based; details: MCF7, 24 h; how it was run: as §3
# Saccharomyces cerevisiae [26] = assay: Growth inhibition of SOD2-deficient Saccharomyces cerevisiae YHR008C mutant at 20 ug/disc 24 to 48 hrs by agar diffusion assay; type: functional; details: read-out: DIZ; how it was run: as §1
structure (smiles),measurement,setting,value
CC1=C([Se]CC(OC(=O)CC[Se]c2ccccc2)C(=O)NCCCCCC(=O)OCc2ccccc2)C(=O)c2ccccc2C1=O (stereo not drawn),zone of inhibition at 20 µg/disc,Saccharomyces cerevisiae [1],14 mm
same,Activity,MCF7 [2],6.8%
same,Activity,MCF7 [3],6%
same,Activity,A-431 [4],12.9%
same,zone of inhibition at 20 µg/disc,Saccharomyces cerevisiae [5],15 mm
same,zone of inhibition at 20 µg/disc,Saccharomyces cerevisiae [6],16 mm
same,zone of inhibition at 20 µg/disc,Saccharomyces cerevisiae [7],15 mm
same,zone of inhibition at 20 µg/disc,Saccharomyces cerevisiae [8],15 mm
same,Activity,A-431 [9],2.5%
same,IC50,[10],6 µM
same,Activity,A-431 [11],13.1%
same,Activity,MCF7 [12],87%
same,Activity,MCF7 [13],62%
same,Activity,A-431 [14],7.7%
same,zone of inhibition at 20 µg/disc,Saccharomyces cerevisiae [15],17 mm
same,Activity,A-431 [16],4.1%
same,zone of inhibition at 20 µg/disc,Saccharomyces cerevisiae [17],25 mm
same,Activity,A-431 [18],Dose-dependent effect
same,IC50,A-431 [19],4 µM
same,IC50,HUVEC,3 µM
same,zone of inhibition at 20 µg/disc,Saccharomyces cerevisiae [20],26 mm
same,zone of inhibition at 20 µg/disc,Saccharomyces cerevisiae [21],15 mm
same,Activity,A-431 [22],29.3%
same,zone of inhibition at 20 µg/disc,Saccharomyces cerevisiae [23],0 mm
same,IC50,A498,4 µM
same,Activity,A-431 [24],Active
same,IC50,MCF7 [25],9 µM
same,zone of inhibition at 20 µg/disc,Saccharomyces cerevisiae [26],19 mm
